We go through two compounds from ChEMBL document CHEMBL1781999, “Lead optimization of aryl and aralkyl amine-based triazolopyrimidine inhibitors of Plasmodium falciparum dihydroorotate dehydrogenase with antimalarial activity in mice” (J Med Chem, 2011).

Active and inactive are the calls of the source. The calls are words filed in the database; no cut-off is given here.

In data set [1] the test system is Plasmodium berghei ANKA. Nature of the data set: Antimalarial activity against Plasmodium berghei ANKA NK65 infected in Swiss Webster mouse assessed as complete reduction of parasitemia level at 50 mg/kg, po bid administered for 4 days measured 24 hrs after last dose by light microscopic analysis. It counts as functional, organism-based. Set-up: dose 50 mg/kg.
The subject of data set [2] is Rattus norvegicus. Nature of the data set: Volume of distribution at steady state in Sprague-Dawley rat at 1 mg/kg, iv by LC-MS analysis. Conditions: in vivo. It counts as ADME, organism-based. Also on record: dose 1 mg/kg, route intravenous. In short, it runs like this:
(§1)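 Overnight-fasted male Sprague Dawley rats (n=2 per dose). IV dosing was a 10 min jugular infusion in a solution vehicle of DMSO and acid with Captisol or Tween/glucose, depending on compound; oral dosing was by gavage as a suspension.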

The subject of data set [3] is Rattus norvegicus. Nature of the data set: Cmax in Sprague-Dawley rat at 20.1 mg/kg, po by LC-MS analysis. Conditions: in vivo. It counts as ADME, organism-based. Set-up: dose 20.1 mg/kg, route oral. In short, it runs like this: (§2)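 Overnight-fasted male Sprague Dawley rats (n=2 per compound) gavaged with an aqueous suspension (DMSO, cellulose, benzyl alcohol, Tween 80 in water); food returned 4 h post-dose. Arterial blood via carotid cannula up to 24 h into heparinized tubes with stabilization cocktail. Plasma acetonitrile-precipitated, LC-MS against blank-plasma standards. AUC by non-compartmental analysis; Cmax read from profiles.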

Data set [4] relates to Rattus norvegicus. Nature of the data set: Oral bioavailability in Sprague-Dawley rat at 20.1 mg/kg by LC-MS analysis. The class given is ADME, organism-based. Conditions: in vivo. The method, boiled down:
(§3)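 Overnight-fasted male Sprague Dawley rats, dosed orally by gavage as an aqueous suspension, n=2. Arterial blood taken via carotid cannula up to 24 h; plasma measured by LC-MS. %F = mean dose-normalized oral AUC0-24h versus IV AUC0-24h at the higher IV dose (5 mg/kg or 3 mg/kg, depending on compound); treated as an estimate.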

In data set [5] the test system is Rattus norvegicus. In words: Terminal elimination half life in Sprague-Dawley rat at 1 mg/kg, iv by LC-MS analysis. The class given is ADME, organism-based. Also on record: dose 1 mg/kg, route intravenous. The conditions noted are these: in vivo. In short, it runs like this: as §1
A short description of data set [6]: Antimalarial activity against Plasmodium berghei ANKA NK65 infected in po dosed Swiss Webster mouse assessed as reduction of parasitemia level administered qd for 4 days measured 24 hrs after last dose by light microscopic analysis. The class given is functional.
The test system of data set [7] is Rattus norvegicus. In words: Terminal elimination half life in Sprague-Dawley rat at 5.1 mg/kg, iv by LC-MS analysis. Set-up: dose 5.1 mg/kg, route intravenous. It counts as ADME, organism-based. Conditions: in vivo. In short, it runs like this:
as §1

Data set [8] deals with Plasmodium berghei ANKA. Nature of the data set: Antimalarial activity against Plasmodium berghei ANKA NK65 infected in Swiss Webster mouse assessed as complete reduction of parasitemia level at 100 mg/kg, po qd administered for 4 days measured 24 hrs after last dose by light microscopic analysis. It counts as functional, organism-based. Set-up: dose 100 mg/kg. In short, it runs like this:
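Female Swiss Webster mice, 8-10 weeks old (20-22 g), infected intraperitoneally with 2 × 10^7 P. berghei NK65 ANKA-infected erythrocytes. Oral doses in CMC vehicle (200 μL), first given 3 h post-infection, then at 24, 48 and 72 h. Parasitemia followed daily from 24 h by light microscopy at 1000× oil immersion, counting ≥10 fields of >100 erythrocytes. Mice losing ≥20% body weight were euthanized.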

Data set [9] concerns Rattus norvegicus. Nature of the data set: Terminal elimination half life in Sprague-Dawley rat at 20.1 mg/kg, po by LC-MS analysis. The class given is ADME, organism-based. Set-up: dose 20.1 mg/kg, route oral. Conditions: in vivo. The method, boiled down: as §1
Data set [10] deals with Rattus norvegicus. In words: AUC (0 to infinity) in Sprague-Dawley rat at 20.1 mg/kg, po by LC-MS analysis. The class given is ADME, organism-based, Plasma. Set-up: time infinity, dose 20.1 mg/kg, route oral. Conditions: in vivo. In short, it runs like this: as §2
Data set [11] has as its system Rattus norvegicus. Nature of the data set: Volume of distribution at steady state in Sprague-Dawley rat at 5.1 mg/kg, iv by LC-MS analysis. It counts as ADME, organism-based. Conditions: in vivo. Set-up: dose 5.1 mg/kg, route intravenous. In short, it runs like this: as §1
Data set [12] in a line: Terminal elimination half life in Sprague-Dawley rat at 18.6 mg/kg, po by LC-MS analysis. Also on record: dose 18.6 mg/kg, route oral. The class given is ADME, organism-based. The conditions noted are these: in vivo, read-out: beta t1/2 (converted). In short, it runs like this:
as §1

Data set [13] is described as follows: Oral bioavailability in Sprague-Dawley rat at 18.6 mg/kg by LC-MS analysis. It counts as ADME, organism-based. The conditions noted are these: in vivo. The method, boiled down:
as §3

Data set [14] deals with Rattus norvegicus. Nature of the data set: Terminal elimination half life in Sprague-Dawley rat at 0.9 mg/kg, iv by LC-MS analysis. It counts as ADME, organism-based. Also on record: dose 0.9 mg/kg, route intravenous. The conditions noted are these: in vivo. The method, boiled down: as §1
Data set [15] is described as follows: Cmax in Sprague-Dawley rat at 18.6 mg/kg, po by LC-MS analysis. It counts as ADME, organism-based. Set-up: dose 18.6 mg/kg, route oral. Conditions: in vivo. The method, boiled down:
as §2

The subject of data set [16] is Rattus norvegicus. In words: Terminal elimination half life in Sprague-Dawley rat at 2.9 mg/kg, iv by LC-MS analysis. It counts as ADME, organism-based. Conditions: in vivo. Set-up: dose 2.9 mg/kg, route intravenous. In short, it runs like this:
as §1

Data set [17] deals with Plasmodium berghei ANKA. Nature of the data set: Antimalarial activity against Plasmodium berghei ANKA NK65 infected in Swiss Webster mouse assessed as complete cure of animal at 100 mg/kg, po bid measured on day 9 by light microscopic analysis. Set-up: dose 100 mg/kg. The class given is functional, organism-based.
The subject of data set [18] is Rattus norvegicus. Nature of the data set: Volume of distribution at steady state in Sprague-Dawley rat at 2.9 mg/kg, iv by LC-MS analysis. Set-up: dose 2.9 mg/kg, route intravenous. The class given is ADME, organism-based. The conditions noted are these: in vivo. The method, boiled down: as §1
Data set [19] is described as follows: AUC (0 to infinity) in Sprague-Dawley rat at 18.6 mg/kg, po by LC-MS analysis. The class given is ADME, organism-based. Also on record: time infinity, dose 18.6 mg/kg, route oral. The conditions noted are these: plasma. In short, it runs like this: as §2
Data set [20] deals with Rattus norvegicus. Nature of the data set: Volume of distribution at steady state in Sprague-Dawley rat at 0.9 mg/kg, iv by LC-MS analysis. The class given is ADME, organism-based. Set-up: dose 0.9 mg/kg, route intravenous. The conditions noted are these: in vivo. In short, it runs like this:
as §1

As to `Cc1cc(Nc2ccc(S(F)(F)(F)(F)F)cc2)n2ncnc2n1`, the outcome with Plasmodium berghei ANKA [1] and with Plasmodium berghei ANKA [8] was inactive. The Vdss was determined as 1.4 L/kg in the data set with Rattus norvegicus [2] and 1.5 L/kg with Rattus norvegicus [11]. Further, the peak level in the data set on Rattus norvegicus [3] (Cmax) was 31 µM. In the data set with Rattus norvegicus [4], the F is given as more than 100%. Also, the “beta t1/2” value in the data set with Rattus norvegicus [5] worked out at 11.4 h; with Rattus norvegicus [7], 14.5 h; with Rattus norvegicus [9], 33 h. Moreover, in [6], the median effective dose (ED50) was 17 mg/kg. The same compound returned an exposure (AUC) in the data set on Rattus norvegicus [10] of 101693 µM·min.
For the compound `Cc1cc(Nc2cc(F)c(C(F)(F)F)c(F)c2)n2ncnc2n1`, in data set [12], the half-life is 17.6 h. The same compound registered a bioavailability in data set [13] of more than 100%. In addition, the “beta t1/2” value amounted to 1.6 h in the data set on Rattus norvegicus [14] and 4.5 h in the data set with Rattus norvegicus [16]. In addition, the Cmax in [15] was 34.3 µM. In addition, the result in the data set with Plasmodium berghei ANKA [17] was inactive. Also, the Vdss in the data set on Rattus norvegicus [18] is 0.5 L/kg; with Rattus norvegicus [20] it was 0.4 L/kg. For the same compound, the AUC(0-inf) in [19] is 1250 µM·h.
